Calls of active or inactive are those of the source. The rule behind the calls is not given here.
What was measured:
HepG2 = experiment: Ratio IC50 for SCD-1 activity in organic anion transporting polypeptides-deficient human HepG2 cells to IC50 for SCD-1 activity in Sprague-Dawley rat Hepatocytes expressing organic anion transporting polypeptides; assay type: cell-based
Procedure, shortened: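 Cellular SCD IC50s measured in human HepG2 cells (lacking active OATPs) and in rat hepatocytes (active OATPs). Hepatocytes preincubated with compound for 15 min at 37 °C, then given 14C-stearic acid (final 0.5 μCi/ml) for 1 h with shaking. Lipids hydrolysed in 2N NaOH at 75 °C, acidified and extracted. Radiolabelled oleic and stearic acid resolved by HPLC with flow scintillation detection. Mean of at least n = 3. HepG2 IC50 divided by hepatocyte IC50.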

Mus musculus [1] = experiment: Antidiabetic activity in diet-induced obese C57BL6 mouse assessed as reduction in body weight gain at 30 mg/kg, po BID; assay type: functional, organism-based; design: dose 30 mg/kg
Mus musculus [2] = experiment: Inhibition of SCD activity in liver of diet-induced obese C57BL6 mouse assessed as reduction in desaturation induces at 30 mg/kg, po BID; assay type: functional, organism-based; design: dose 30 mg/kg
Acyl-CoA desaturase 1 [3] = molecular target: T1, Acyl-CoA desaturase 1 (Rattus norvegicus, UniProt P07308); experiment: Inhibition of SCD-1 activity in Sprague-Dawley rat microsome assessed as reduction in [I-14C] stearoyl CoA desaturation by scintillation counting; assay type: microsomes
T1 sequence (P07308 whole entry): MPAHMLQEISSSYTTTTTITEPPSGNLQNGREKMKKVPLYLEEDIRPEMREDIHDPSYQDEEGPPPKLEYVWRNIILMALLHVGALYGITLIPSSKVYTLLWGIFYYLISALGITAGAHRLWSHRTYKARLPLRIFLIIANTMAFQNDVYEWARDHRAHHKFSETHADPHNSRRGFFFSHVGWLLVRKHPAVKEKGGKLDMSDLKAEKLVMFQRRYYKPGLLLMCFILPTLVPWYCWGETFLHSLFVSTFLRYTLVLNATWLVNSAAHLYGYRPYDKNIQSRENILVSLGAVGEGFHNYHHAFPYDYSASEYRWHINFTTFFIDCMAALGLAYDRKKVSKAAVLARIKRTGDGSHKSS

Liver [4] = experiment: Ratio drug uptake in liver to harderian gland of C57BL6 mouse at 10 mg/kg, po measured 6 hrs post dose; assay type: ADME, organism-based; design: dose 10 mg/kg, route oral; conditions: in vivo
Procedure, shortened: (§1)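 Single oral dose of 10 mg/kg in 0.5% methylcellulose to fed C57BL6 mice (n = 2). Animals sacrificed 6 h post dose. Plasma, liver, skin and Harderian gland collected. Tissues homogenized in MeCN/water with internal standard and drug quantified by LC-MS against a standard curve made in blank plasma. Concentration ratio calculated.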

Acyl-CoA desaturase 1 [5] = molecular target: T1, Acyl-CoA desaturase 1; experiment: Inhibition of SCD-1 activity in Sprague-Dawley rat Hepatocytes expressing organic anion transporting polypeptides assessed as reduction in [I-14C] […] desaturation by scintillation counting; assay type: cell-based, Hepatocyte
Procedure, shortened: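 Rat hepatocytes (4 × 10^6 cells/mL) were preincubated with compound for 15 min at 37 °C/5% CO2. 14C-stearic acid (final 0.5 μCi/mL) was then added for 1 h with shaking. Cells were washed, hydrolyzed in 2N NaOH at 75 °C for 1 h, acidified and extracted. Radiolabeled oleic and stearic acids were quantified by HPLC with flow scintillation detection. Mean of at least n = 3.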

Stearoyl-CoA desaturase = molecular target: T2, Stearoyl-CoA desaturase (Homo sapiens, UniProt O00767); experiment: Inhibition of SCD-1 activity in organic anion transporting polypeptides-deficient human HepG2 cells assessed as reduction in [I-14C] stearoyl CoA desaturation by scintillation counting; assay type: cell-based
T2 sequence (O00767 whole entry): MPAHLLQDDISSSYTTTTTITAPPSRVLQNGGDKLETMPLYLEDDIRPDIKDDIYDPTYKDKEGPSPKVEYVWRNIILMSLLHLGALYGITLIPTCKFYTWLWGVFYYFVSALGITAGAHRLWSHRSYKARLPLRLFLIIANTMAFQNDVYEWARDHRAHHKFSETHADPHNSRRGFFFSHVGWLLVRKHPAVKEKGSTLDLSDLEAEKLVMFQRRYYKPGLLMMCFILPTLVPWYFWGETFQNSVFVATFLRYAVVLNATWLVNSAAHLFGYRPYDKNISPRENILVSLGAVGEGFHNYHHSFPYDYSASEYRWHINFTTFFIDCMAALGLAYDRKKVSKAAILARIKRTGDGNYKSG

Mus musculus [6] = experiment: Antidiabetic activity in diet-induced obese C57BL6 mouse assessed as reduction in glucose AUC at 1 to 3 mg/kg, po administered 1 hr before oral glucose administration measured 2 hrs thereafter; assay type: functional; conditions: dose mg/kg 1-3
Mus musculus [7] = experiment: Antidiabetic activity in diet-induced obese C57BL6 mouse assessed as reduction in glucose AUC at 1 to 10 mg/kg, po administered 1 hr before oral glucose administration measured 2 hrs thereafter; assay type: functional; conditions: dose mg/kg 1-10
Liver [8] = experiment: Drug level in liver of diet-induced obese C57BL6 mouse at 5 mg/kg, po QD; assay type: ADME, organism-based; design: dose 5 mg/kg, route oral; conditions: in vivo, read-out: Drug uptake
Procedure, shortened: (§2)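 eDIO mice were dosed orally for 4 weeks, either 20 mg/kg bid or 5 mg/kg qd. Liver, Harderian gland and skin were taken at trough at study termination, and compound concentration was measured by LC-MS.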

Mus musculus [9] = experiment: Inhibition of SCD activity in liver of diet-induced obese C57BL6 mouse assessed as reduction in desaturation induces at 5 mg/kg, po QD; assay type: functional
Mus musculus [10] = experiment: Inhibition of SCD activity in harderian gland of diet-induced obese C57BL6 mouse assessed as reduction in desaturation induces at 5 mg/kg, po QD; assay type: functional
Mus musculus [11] = experiment: Inhibition of SCD activity in skin of diet-induced obese C57BL6 mouse assessed as reduction in desaturation induces at 5 mg/kg, po QD; assay type: functional
[12] = Volume of distribution in fasted C57BL6 mouse at 2 mg/kg, iv and 10 mg/kg, po by LC-MS-MS analysis; assay type: ADME, organism-based; conditions: in vivo
Procedure, shortened: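 Fasted male C57BL6 mice given 2 mg/kg IV and 10 mg/kg PO. Plasma drug levels measured by LC-MS/MS, mean of n = 3 animals, and PK parameters derived from these.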

Zone of skin = experiment: Drug level in skin of diet-induced obese C57BL6 mouse at 5 mg/kg, po QD; assay type: ADME, organism-based; design: dose 5 mg/kg, route oral; conditions: in vivo, read-out: Drug uptake; procedure, shortened: as §2
Mus musculus [13] = experiment: Toxicity in diet-induced obese C57BL6 mouse assessed as adverse effect in skin at 1 to 5 mg/kg, po QD; assay type: organism-based; design: dose 1-5 mg/kg, route oral; conditions: in vivo
[14] = AUC in plasma of fasted C57BL6 mouse at 2 mg/kg, iv and 10 mg/kg, po by LC-MS-MS analysis; assay type: ADME, organism-based
Procedure, shortened: (§3)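 Fasted male C57BL6 mice received 2 mg/kg IV and 10 mg/kg PO. For the reference compound, IV was given as a solution in 60% PEG-200 and PO as a suspension in 1% methocel. Plasma levels were measured by LC-MS/MS. Values are the mean of n = 3 animals.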

[15] = Ratio drug uptake in liver to plasma of C57BL6 mouse at 10 mg/kg, po measured 6 hrs post dose; assay type: ADME, organism-based; design: dose 10 mg/kg, route oral; conditions: liver and plasma; procedure, shortened: as §1
[16] = Drug level in harderian gland of diet-induced obese C57BL6 mouse at 5 mg/kg, po QD; assay type: ADME, organism-based; design: dose 5 mg/kg, route oral; conditions: in vivo, read-out: Drug uptake; procedure, shortened: as §2
[17] = Clearance in fasted C57BL6 mouse at 2 mg/kg, iv and 10 mg/kg, po by LC-MS-MS analysis; assay type: ADME, organism-based; conditions: in vivo; procedure, shortened: as §3
Mus musculus [18] = experiment: Antidiabetic activity in diet-induced obese C57BL6 mouse assessed as reduction in body weight gain at 5 mg/kg, po QD; assay type: functional; design: scale not given: the % may be the effect or the level left
Procedure, shortened: (§4)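 Male C57/Bl6 mice were fed a high fat diet for at least 18 weeks from 6 weeks of age, then given vehicle (1% methocel, bid) for 7 days and randomized by body weight. Oral dosing (qd or bid) ran for 28 days, with n = 8–10/group. Body weight, food intake and skin/eye scores were recorded twice weekly.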

[19] = Cmax in plasma of fasted C57BL6 mouse at 2 mg/kg, iv and 10 mg/kg, po by LC-MS-MS analysis; assay type: ADME, organism-based; procedure, shortened: as §3
Mus musculus [20] = experiment: Antidiabetic activity in diet-induced obese C57BL6 mouse assessed as reduction in glucose AUC at 1 to 15 mg/kg, po administered 1 hr before oral glucose administration measured 2 hrs thereafter; assay type: functional; conditions: dose mg/kg 1-15
Mus musculus [21] = experiment: Antidiabetic activity in diet-induced obese C57BL6 mouse assessed as reduction in body weight gain at 1 mg/kg, po QD; assay type: functional; design: scale not given: the % may be the effect or the level left; procedure, shortened: as §4
Mus musculus [22] = experiment: Antidiabetic activity in po dosed diet-induced obese C57BL6 mouse assessed as reduction in body weight gain; assay type: functional, organism-based; procedure, shortened: as §4
Mus musculus [23] = experiment: Toxicity in diet-induced obese C57BL6 mouse assessed as reduction in food intake at 1 to 5 mg/kg, po QD; assay type: organism-based; design: dose 1-5 mg/kg, route oral; conditions: in vivo
Procedure, shortened: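 Obese male C57/Bl6 mice after at least 18 weeks of high fat diet and a 7-day vehicle run-in, randomized by body weight. Dosed orally at 1 or 5 mg/kg qd for 28 days (n = 8–10/group). Food consumption monitored twice weekly.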

Mus musculus [24] = experiment: Toxicity in diet-induced obese C57BL6 mouse assessed as adverse effect in eye at 1 to 5 mg/kg, po QD; assay type: organism-based; design: dose 1-5 mg/kg, route oral; conditions: in vivo
Mus musculus [25] = experiment: Antidiabetic activity in po dosed diet-induced obese fasted C57BL6 mouse assessed as increase in glucose clearance administered 1 hr before glucose challenge measured 12 hrs thereafter by OGTT; assay type: functional; conditions: in the assay text read “2 hrs” for “12 hrs”
Procedure, shortened: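 Male C57/Bl6 mice were kept on a high fat diet for at least 14 weeks from 6 weeks of age, then fasted 16 h. Compound was given orally 1 h before a 2 g/kg oral glucose load.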

O=C(O)Cn1nnc(-c2nnc(N3CCC(Oc4cc(F)ccc4Br)CC3)s2)n1
Ratio IC50 (HepG2): 5 | Activity (Mus musculus [1]): inactive | inhibition (Mus musculus [2]): Active | IC50 (Acyl-CoA desaturase 1 [3]): 7 nM | Ratio (Liver [4]): 40 | IC50 (Acyl-CoA desaturase 1 [5]): 189 nM | IC50 (Stearoyl-CoA desaturase): 904 nM

Fc1ccc(Br)c(OC2CCN(c3nnc(-c4nn[nH]n4)s3)CC2)c1
Ratio IC50 (HepG2): 4 | IC50 (Acyl-CoA desaturase 1 [3]): 34 nM | Ratio (Liver [4]): 26 | IC50 (Acyl-CoA desaturase 1 [5]): 3070 nM | IC50 (Stearoyl-CoA desaturase): 12600 nM

Cc1nnc(-c2ccc(N3CCC(Oc4ccccc4C(F)(F)F)CC3)nn2)s1
inhibition (INH) (Mus musculus [6]): 55% | inhibition (INH) (Mus musculus [7]): 62% | concentration (Liver [8]): 10 µM | Ratio IC50 (HepG2): 0.14 | inhibition in vivo at 5 mg/kg (Mus musculus [9]): 56% | inhibition in vivo at 5 mg/kg (Mus musculus [10]): 92% | inhibition in vivo at 5 mg/kg (Mus musculus [11]): 25% | Vd [12]: 7 L/kg | concentration (Zone of skin): 4 µM | inhibition (Mus musculus [2]): Active | Activity (Mus musculus [13]): Toxic | IC50 (Acyl-CoA desaturase 1 [3]): 2 nM | AUC [14]: 19 µM·h | Kp at 6 h [15]: 14 | Ratio (Liver [4]): 1.5 | IC50 (Acyl-CoA desaturase 1 [5]): 157 nM | concentration [16]: 5 µM | clearance [17]: 15 mL/min/kg | Activity (Mus musculus [18]): 20% | IC50 (Stearoyl-CoA desaturase): 21 nM | Cmax [19]: 1.3 µM | inhibition (INH) (Mus musculus [20]): 75% | Activity (Mus musculus [21]): 10% | Activity (Mus musculus [22]): Dose-dependent effect | Activity (Mus musculus [23]): Non-toxic | Activity (Mus musculus [24]): Toxic | Activity (Mus musculus [25]): Dose-dependent effect | ED50 (Mus musculus [25]): 3 mg/kg

From ChEMBL document CHEMBL2150952 (J Med Chem, 2011)
